PAFAH1B2 inh: PAFAH1B2 enzyme inhibitors, primary screen, biochemical, fluorescence polarization, human. Platelet-activating factor acetylhydrolase IB subunit alpha2 (Homo sapiens), P68402. recombinant PAFAH1B2, FP-rhodamine activity probe. actives 1.2% (n = 340,000). inhibition, % at 3.39 µM;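 active = inhibition above the mean of all tested compounds plus 3 SD, cut at about 24% in these data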
Target sequence (P68402 whole entry, looked up): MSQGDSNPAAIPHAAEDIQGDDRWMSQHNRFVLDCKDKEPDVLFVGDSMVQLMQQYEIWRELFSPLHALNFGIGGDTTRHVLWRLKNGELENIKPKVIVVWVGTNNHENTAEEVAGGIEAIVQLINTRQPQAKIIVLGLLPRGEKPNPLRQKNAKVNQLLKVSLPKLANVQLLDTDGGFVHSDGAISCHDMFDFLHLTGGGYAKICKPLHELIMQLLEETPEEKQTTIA
PAFAH2 FP inh: PAFAH2 enzyme inhibitors, primary screen, biochemical, fluorescence polarization, human; inhibition, % at 3.39 µM; actives 0.99% (n = 340,000); recombinant PAFAH2, FP-rhodamine activity probe; AID 492956, 2010; Platelet-activating factor acetylhydrolase 2, cytoplasmic (Homo sapiens), Q99487;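 active = inhibition above the mean over all tested compounds plus 3 SD, cut at about 30% in these data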;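 also: inhibitors block probe labeling of enzyme so polarization drops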
pPAFAH inh: pPAFAH enzyme inhibitors, primary screen, biochemical, fluorescence polarization, human. recombinant pPAFAH, FP-rhodamine probe fluorescence polarization. inhibition, % at 3.39 µM. actives 1.5% (n = 330,000). AID 463082, 2010;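 active = inhibition above the mean inhibition across the screen plus 3 SD, cut at about 25% in these data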;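 also: inhibitors block binding of the rhodamine activity-based probe so polarization drops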
Target sequence (Q13093 whole entry, looked up): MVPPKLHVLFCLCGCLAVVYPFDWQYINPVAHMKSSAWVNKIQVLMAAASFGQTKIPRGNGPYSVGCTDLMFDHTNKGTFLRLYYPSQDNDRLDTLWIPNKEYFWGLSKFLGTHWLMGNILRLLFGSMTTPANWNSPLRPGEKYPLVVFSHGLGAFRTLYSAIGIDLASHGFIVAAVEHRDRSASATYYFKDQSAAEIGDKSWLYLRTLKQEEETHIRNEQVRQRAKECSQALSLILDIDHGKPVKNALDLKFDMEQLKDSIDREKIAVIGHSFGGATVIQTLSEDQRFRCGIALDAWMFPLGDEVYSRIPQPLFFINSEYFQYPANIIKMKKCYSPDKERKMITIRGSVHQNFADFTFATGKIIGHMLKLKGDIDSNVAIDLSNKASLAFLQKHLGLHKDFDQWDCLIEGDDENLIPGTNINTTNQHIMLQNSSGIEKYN
RBBP9 inhibitor: human RBBP9 inhibitors, primary screen, biochemical, fluorescence polarization, FP-Rh probe, HTS; Serine hydrolase RBBP9 (Homo sapiens), O75884; recombinant RBBP9; inhibition, % at 7.94 µM; actives 0.2% (n = 220,000);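 active = inhibition above the campaign mean of all tested compounds plus 3 SD, cut at about 14% in these data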
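Measured by: FP readout at 525/598 nm; material: recombinant human RBBP9; also added: Serine-hydrolase probe FP-Rh, 375 nM pre-mixing; medium: Tris buffer pH 8.0, NaCl, Pluronic; replication: one well per compound; doses: one concentration, 7.94 µM nominal, 0.794% DMSO; timing: preincubation 30 min plus labeling 45 min at 25 °C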
PAFAH1B3 inh: PAFAH1B3 enzyme inhibitors, primary screen, biochemical, fluorescence polarization, human; inhibition, % at 3.39 µM; AID 492972, 2010; actives 0.28% (n = 340,000); recombinant PAFAH1B3, FP-rhodamine probe; Platelet-activating factor acetylhydrolase IB subunit alpha1 (Homo sapiens), Q15102;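 active = inhibition above the screen-wide average of all tested compounds plus 3 SD, cut at about 25% in these data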
Of the large screens only hits and unclear results are named; the others gave an inactive call. The list is not random: actives were taken first. Their share in the collection is about 2.7%.

COC1=CC(=O)c2c(ccc3ncnc(N)c23)C1=O	PAFAH2 FP inh 48, PAFAH1B3 inh 69 (no result: pPAFAH inh, RBBP9 inhibitor)
O=C(O)CN1C(=O)C(=O)N(Cc2ccc(Cl)cc2Cl)C1=O	PAFAH1B2 inh 25 (no result: RBBP9 inhibitor)
O=C(COC(=O)c1ccccc1Cl)Nc1cccnc1Cl	none (no result: RBBP9 inhibitor)
CCCn1cnc2cc(NCc3ccc(Br)cc3)ccc21	PAFAH1B2 inh 37 (no result: RBBP9 inhibitor)
Cc1ccc(S(=O)(=O)/N=C2\C=C(Nc3cccc(C(=O)O)c3)C(=O)c3ccccc32)cc1	PAFAH1B2 inh 36, PAFAH2 FP inh 51, PAFAH1B3 inh 65 (no result: RBBP9 inhibitor)
O=C(O)c1ccc(N/N=C/c2cn(Cc3ccc(F)cc3)c3ccccc23)cc1	pPAFAH inh 29
Clc1ccc(SCCCCn2ccnc2)cc1	PAFAH1B2 inh 71.1
Nc1nn(S(=O)(=O)c2ccccc2)cc1-c1ccc([N+](=O)[O-])cc1	PAFAH1B2 inh 32
CCn1c(CSCc2ccc(Cl)cc2)nnc1SCC(=O)Nc1cccc(C(=O)O)c1	none
CC(C)N=c1scc(-c2cccs2)n1/N=C/c1ccc(O)c(O)c1O	pPAFAH inh 68
CCN(CC(=O)NCc1ccc(Cl)cc1)C(=O)CSCC(=O)Nc1ccc(C)cc1	none (no result: RBBP9 inhibitor)
O=C(NCc1ccccc1)C1(c2cccc(F)c2)CCCC1	PAFAH1B2 inh 26
COc1ccccc1/C=c1\sc2nc(-c3ccccc3OC)nn2c1=O	none
CC(C)c1ccc(NC2CCCN(C(=O)c3ccc4nccnc4c3)C2)cc1 (stereo unspecified)	none (no result: RBBP9 inhibitor)
COc1ccccc1CN(C)CC(=O)NC1CCCc2ccccc21 (stereo unspecified)	none
COc1cccc2c1C(=O)C=C(C)C2=O	none
CCOc1ccc(-n2cc(-c3ccccc3)c3c(=O)[nH]cnc32)cc1	none
Cc1ccc(SC/C(O)=C(\C#N)c2nc3ccccc3s2)cc1	PAFAH1B2 inh 29
O=C(Nc1ccc(S(=O)(=O)Nc2nccs2)cc1)c1nn(-c2ccc(F)cc2)ccc1=O	pPAFAH inh 26 (no result: RBBP9 inhibitor)
O=C(O)c1ccc(Cn2cnc3scc(-c4ccccc4)c3c2=O)cc1	PAFAH1B2 inh 26.3
Cc1ccc(S(=O)(=O)N(CC(=O)N2CCC(C)CC2)Cc2ccccc2F)cc1	none
CCOc1ccc(-n2cc(-c3ccccc3)c3c(=S)nc[nH]c32)cc1	pPAFAH inh 28 (no result: RBBP9 inhibitor)
CC(C)(C)c1ccc(-n2ncc3c2CCCC3NC(=O)CCCn2cncn2)cc1 (stereo unspecified)	none (no result: pPAFAH inh, RBBP9 inhibitor)
Cc1ccc(NC(=O)CSc2sc3c(O)cc(=O)[nH]c3c2C#N)c(F)c1	pPAFAH inh 31.5 (no result: RBBP9 inhibitor)
COc1cc(CNCc2ccc(C)cc2)cc(OC)c1OC	none (no result: RBBP9 inhibitor)
O=C(COC(=O)C12CC3CC(CC(Br)(C3)C1)C2)Nc1cccnc1Cl	PAFAH1B2 inh 32
CC(C)=Cc1oc2ccc([N+](=O)[O-])cc2c1N1CC(C)OC(C)C1 (stereo unspecified)	none
Nc1ccc(O)c(C(=O)O)c1	pPAFAH inh 49 (no result: PAFAH1B2 inh, PAFAH2 FP inh, RBBP9 inhibitor, PAFAH1B3 inh)
COc1cc(S(=O)(=O)N2CCOCC2)ccc1NC(=O)COC(=O)C12CC3CC(CC(C3)C1)C2	none
Cc1ccc(CCNS(=O)(=O)c2ccc3c(c2)N(C)CCO3)cc1	PAFAH1B2 inh 30 (no result: RBBP9 inhibitor)
CCN(CC)c1ccc(NC(=O)COC(=O)c2ccc3ccccc3n2)cc1	pPAFAH inh 26
CCC(=O)N1c2ccc(S(=O)(=O)N3CCN(c4cc(C)ccc4C)CC3)cc2CC1C (stereo unspecified)	none (no result: RBBP9 inhibitor)
Cn1cnc2cc(NCc3ccc(Cl)cc3)ccc21	PAFAH1B2 inh 43 (no result: RBBP9 inhibitor)
CCOc1ccc(C(=O)NC(=S)N2CCN(c3ccc(C(F)(F)F)cc3[N+](=O)[O-])CC2)cc1	none
CC(C)c1cccc(-c2ccc3c(c2)S(=O)(=O)c2cccc(C(=O)NCc4ccccc4)c2C3=O)c1	none (no result: RBBP9 inhibitor)
COc1cc(/C=C2\CCc3c2nc2ccccc2c3C(=O)O)cc(OC)c1OC	pPAFAH inh 32
COc1cccc(/C=N/Nc2snc(SC)c2C#N)c1O	PAFAH2 FP inh 33, pPAFAH inh 29
O=C(NC1CCCCCC1)c1cc2n(n1)C(C(F)(F)F)CC(c1ccco1)N2 (stereo unspecified)	pPAFAH inh 34
Nc1c(Cl)cc(-c2[nH]c3cc(C(=O)NCCO)ccc3c(=O)c2O)cc1Cl	PAFAH1B2 inh 26, PAFAH1B3 inh 36 (no result: RBBP9 inhibitor)
COc1ccc2c(c1)CC/C2=N\OC(=O)c1cccc(C)c1	none
CC1(C)CC(CCNC(=O)CCl)(c2ccccc2)CCO1 (stereo unspecified)	none
Cc1cc(O)c2c(c1)C(=O)c1cccc(O)c1C2=O	none (no result: PAFAH1B2 inh, PAFAH2 FP inh, pPAFAH inh, PAFAH1B3 inh)
CC(C)(C)c1ccc(-n2ncc3c2CCCC3NC(=O)CCn2cncn2)cc1 (stereo unspecified)	pPAFAH inh 33.1 (no result: RBBP9 inhibitor)
CC1(C)CC(NC(=O)C2CCC(=O)N(Cc3ccccc3F)C2)CC(C)(C)C1 (stereo unspecified)	PAFAH1B2 inh 28 (no result: pPAFAH inh, RBBP9 inhibitor)
Cc1ccc(S(=O)(=O)Oc2ccc(/C=C3\C(=N)N4N=C(S(C)(=O)=O)SC4=NC3=O)cc2)cc1	PAFAH1B2 inh 59.8 (no result: RBBP9 inhibitor)
CC(=O)NC(=S)Nc1ccc(S(=O)(=O)Nc2ncccn2)cc1	none
O=C1CCCC/C1=C\Nc1ccc(O)cc1	pPAFAH inh 26.1
Cc1ccccc1C(C)NC(=O)COC(=O)Cn1cc(C(F)(F)F)ccc1=O (stereo unspecified)	none (no result: RBBP9 inhibitor)
COc1cc(NC(=O)COC(=O)CC2CC3CCC2C3)cc(OC)c1 (stereo unspecified)	none (no result: RBBP9 inhibitor)
COC(=O)c1ccc(C(=O)N2CCCC(Nc3ccc(C(C)C)cc3)C2)nc1 (stereo unspecified)	PAFAH1B2 inh 25 (no result: RBBP9 inhibitor)
O=C(Cc1cccs1)NNC(=S)NCc1ccc(Cl)cc1	PAFAH1B2 inh 55
O=C(COc1ccccc1[N+](=O)[O-])OCC(=O)c1ccc(Br)s1	pPAFAH inh 26 (no result: RBBP9 inhibitor)
Cc1nn(C(=O)c2ccco2)c(C)c1Br	none
CN(CCC#N)C(=O)COC(=O)C1c2ccccc2Oc2ccccc21	none (no result: RBBP9 inhibitor)
COC(=O)c1ccc(N2CCc3ccccc32)c([N+](=O)[O-])c1	pPAFAH inh 24.8 (no result: RBBP9 inhibitor)
O=S(=O)(Nc1ncccn1)c1ccc(NC(=S)Nc2cccc(Cl)c2)cc1	none (no result: PAFAH1B2 inh, PAFAH2 FP inh, PAFAH1B3 inh)
CCc1ccc(NC(=O)CSc2nnc(-c3cnccn3)n2C)cc1	none (no result: RBBP9 inhibitor)
Cc1cccc(OCC(=O)OCC(=O)N2CCN(C(=O)c3ccco3)CC2)c1C	pPAFAH inh 27 (no result: RBBP9 inhibitor)
Cc1cc(C)nc(SCc2ccc(C(=O)N/N=C/c3ccc(C(=O)O)cc3)cc2)n1	none
CN(Cc1ccccc1)C(=O)COC(=O)C12CC3CC(CC(Br)(C3)C1)C2	PAFAH1B2 inh 42 (no result: RBBP9 inhibitor)
O=C(O)c1ccc2oc(=O)c(S(=O)(=O)c3ccccc3)cc2c1	PAFAH1B2 inh 27 (no result: RBBP9 inhibitor)
COC(=O)c1ccc(NC(=O)CCN2C(=O)NC(C)(C)C2=O)cc1	none (no result: RBBP9 inhibitor)
CCOC(=O)c1cc(-c2ccccc2)n(CC(=O)Nc2ccc(OC)cc2)c1C	none
CCN=c1scc(-c2cccs2)n1/N=C/c1cc(OC)ccc1O	none
